Data as given in ChEMBL document CHEMBL1145913, “Synthesis and evaluation of imidazole acetic acid inhibitors of activated thrombin-activatable fibrinolysis inhibitor as novel antithrombotics” (J Med Chem, 2003).

Assays:
[1] = Concentration of compound that gives 50% of the maximum acceleration of lysis was determined by clot lysis assay using human plasma; format: functional
[2] = In vitro inhibition of purified Carboxypeptidase N (CPN) by spectrophotometric assay
[3] = biological target: Carboxypeptidase B2 (Homo sapiens) (UniProt Q96IY4); assay: In vitro inhibition of activated thrombin-activatable fibrinolysis inhibitor (TAFIa) was determined by ECL enzyme assay
[4] = In vitro inhibition of thrombin-activatable fibrinolysis was determined against TAFIa enzyme by ECL assay
[5] = Tested in vivo for time-to-occlusion in jugular vein of african green monkey when administered at a dose of 0.3 mg/kg iv bolus + 0.1 mg/(kg.min) continuous infusion; format: functional, Cercopithecidae
How it was run: (§1)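 African green monkey jugular vein model. Time-to-occlusion is recorded during iv bolus plus continuous infusion for 300 min; vehicle-treated animals are included.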

[6] = Tested in vivo for bleeding time in african green monkey when administered along with saline; format: functional, Cercopithecidae
How it was run: (§2)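 African green monkeys receive an iv bolus and then continuous infusion for 300 min, or vehicle. Template bleeding time is measured.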

[7] = Tested in vivo for bleeding time in african green monkey when administered at a dose of 0.03 mg/kg iv bolus + 0.01 mg/(kg.min) continuous infusion; format: functional, Cercopithecidae; how it was run: as §2
[8] = Bioavailability in dog; format: ADME, organism-based, Canis lupus familiaris; details: in vivo
[9] = Bioavailability in rat; format: ADME, organism-based; details: in vivo
[10] = Bioavailability in rhesus; format: ADME, organism-based, Macaca mulatta; details: rhesus monkey, in vivo
[11] = Volume of distribution in dog; format: ADME, organism-based, Canis lupus familiaris; details: in vivo, read-out: Vdss
[12] = Volume of distribution in rat; format: ADME, organism-based; details: in vivo, read-out: Vdss
[13] = Volume of distribution in rhesus; format: ADME, organism-based, Macaca mulatta; details: rhesus monkey, in vivo; read-out: Vdss
[14] = Tested in vivo for bleeding time in african green monkey when administered at a dose of 0.05 mg/kg iv bolus + 0.02 mg/(kg.min) continuous infusion; format: functional, Cercopithecidae; how it was run: as §2
[15] = Tested in vivo for bleeding time in african green monkey when administered at a dose of 0.1 mg/kg iv bolus + 0.03 mg/(kg.min) continuous infusion; format: functional, Cercopithecidae; how it was run: as §2
[16] = Tested in vivo for time-to-occlusion in carotid artery of african green monkey when administered along with saline; format: functional, Cercopithecidae
[17] = Tested in vivo for time-to-occlusion in carotid artery of african green monkey when administered at a dose of 0.05 mg/kg iv bolus + 0.02 mg/(kg.min) continuous infusion; format: functional, Cercopithecidae
[18] = Tested in vivo for time-to-occlusion in carotid artery of african green monkey when administered at a dose of 0.1 mg/kg iv bolus + 0.03 mg/(kg.min) continuous infusion; format: functional, Cercopithecidae
[19] = Tested in vivo for time-to-occlusion in carotid artery of african green monkey when administered at a dose of 0.3 mg/kg iv bolus + 0.1 mg/(kg.min) continuous infusion; format: functional, Cercopithecidae
[20] = Tested in vivo for time-to-occlusion in jugular vein of african green monkey when administered along with saline; format: functional, Cercopithecidae; how it was run: as §1
[21] = Tested in vivo for time-to-occlusion in jugular vein of african green monkey when administered at a dose of 0.03 mg/kg iv bolus + 0.01 mg/(kg.min) continuous infusion; format: functional, Cercopithecidae; how it was run: as §1
[22] = Tested in vivo for time-to-occlusion in jugular vein of african green monkey when administered at a dose of 0.05 mg/kg iv bolus + 0.02 mg/(kg.min) continuous infusion; format: functional, Cercopithecidae; how it was run: as §1
[23] = Tested in vivo for time-to-occlusion in jugular vein of african green monkey when administered at a dose of 0.1 mg/kg iv bolus + 0.03 mg/(kg.min) continuous infusion; format: functional, Cercopithecidae; how it was run: as §1
[24] = Half life in dog; format: ADME, organism-based, Canis lupus familiaris; details: in vivo
[25] = Half life in rat; format: ADME, organism-based; details: in vivo
[26] = Half life in rhesus; format: ADME, organism-based, Macaca mulatta; details: rhesus monkey, in vivo
[27] = Clearance in dog; format: ADME, organism-based, Canis lupus familiaris; details: in vivo
[28] = Clearance in rat; format: ADME, organism-based; details: in vivo
[29] = Clearance in rhesus; format: ADME, organism-based, Macaca mulatta; details: rhesus monkey, in vivo
[30] = Tested in vivo for bleeding time in african green monkey when administered at a dose of 0.3 mg/kg iv bolus + 0.1 mg/(kg.min) continuous infusion; format: functional, Cercopithecidae; how it was run: as §2
[31] = Tested in vivo for time-to-occlusion in carotid artery of african green monkey when administered at a dose of 0.03 mg/kg iv bolus + 0.01 mg/(kg.min) continuous infusion; format: functional, Cercopithecidae

**Q.** For `CCCCn1cnc(C(Cc2ccc(N)nc2)C(=O)O)c1` (centres undefined), which CLT50 [1] is on record?
**A.** The CLT50 was 0.15 µM.

**Q.** What about the IC50 [2] of the same compound?
**A.** The IC50 was > 50 µM.

**Q.** For `O=C(O)CC(Cc1ccccc1)C(=O)O` (centres undefined), which CLT50 [1] is on record?
**A.** Its CLT50 is >50 µM.

**Q.** With `O=C(O)C(Cc1ccccc1)c1c[nH]cn1` (centres undefined) as the compound, how does the CLT50 [1] read?
**A.** The CLT50 was >50 µM.

**Q.** And the IC50 [2]?
**A.** Its IC50 is > 50 µM.

**Q.** And the IC50 [3]?
**A.** The IC50 was > 100000 nM.

**Q.** Which results are given for `Cn1cnc(C(Cc2ccc(N)nc2)C(=O)O)c1` (centres undefined)?
**A.** CLT50 [1]: 0.42 µM; IC50 [2]: > 50 µM

**Q.** With `CC(C)n1cnc(C(Cc2ccc(N)nc2)C(=O)O)c1` (centres undefined) as the compound, how does the CLT50 [1] read?
**A.** Its CLT50 is 1.06 µM.

**Q.** What about the IC50 [2] of the same compound?
**A.** The IC50 was > 50 µM.

**Q.** With `CCn1cnc(C(Cc2ccc(N)nc2)C(=O)O)c1` (centres undefined) as the compound, how does the CLT50 [1] read?
**A.** Its CLT50 is 0.65 µM.

**Q.** And the IC50 [2]?
**A.** Its IC50 is > 50 µM.

**Q.** For `Nc1ccc(CC(C(=O)O)c2cn(Cc3ccccc3)cn2)cn1` (centres undefined), which CLT50 [1] is on record?
**A.** Its CLT50 is 0.74 µM.

**Q.** And the IC50 [2]?
**A.** Its IC50 is > 50 µM.

**Q.** What about the IC50 [3] of the same compound?
**A.** The IC50 was 28 nM.

**Q.** What does the source list for `Nc1ccc(CC(C(=O)O)c2c[nH]cn2)cn1` (racemic)?
**A.** CLT50 [1]: 0.97 µM; IC50 [4]: 80 nM

**Q.** Which CLT50 [1] does the source give for `CC(C)CCn1cnc(C(Cc2ccc(N)nc2)C(=O)O)c1` (racemic) here?
**A.** Its CLT50 is 0.12 µM.

**Q.** What about the IC50 [4] of the same compound?
**A.** Its IC50 is 5 nM.

**Q.** With `Nc1ccc(CC(C(=O)O)c2c[nH]cn2)cn1` (single isomer, unassigned; (-)) as the compound, how does the CLT50 [1] read?
**A.** The CLT50 was 0.5 µM.

**Q.** What about the IC50 [4] of the same compound?
**A.** Its IC50 is 40 nM.

**Q.** Which CLT50 [1] does the source give for `Nc1ccc(CC(C(=O)O)c2c[nH]cn2)cn1` (stereo in doubt; 10b(+)) here?
**A.** The CLT50 was >10 µM.

**Q.** What about the IC50 [2] of the same compound?
**A.** Its IC50 is > 50 µM.

**Q.** What about the IC50 [4] of the same compound?
**A.** Its IC50 is 1800 nM.

**Q.** With `CC(C)CCn1cnc(C(Cc2ccc(N)nc2)C(=O)O)c1` (stereo in doubt; 10j(-)) as the compound, how does the TTO [5] read?
**A.** Its TTO is 216 min.

**Q.** And the Bleeding time [6]?
**A.** The Bleeding time was 2 min.

**Q.** And the Bleeding time [7]?
**A.** The Bleeding time was 2 min.

**Q.** And the bioavailability [8]?
**A.** Its bioavailability is 38%.

**Q.** And the bioavailability [9]?
**A.** The bioavailability was 47%.

**Q.** What about the bioavailability [10] of the same compound?
**A.** Its bioavailability is 12%.

**Q.** What about the Vd [11] of the same compound?
**A.** Its Vd is 0.28 L/kg.

**Q.** What about the Vd [12] of the same compound?
**A.** The Vd was 1.36 L/kg.

**Q.** What about the Vd [13] of the same compound?
**A.** The Vd was 0.26 L/kg.

**Q.** And the Bleeding time [14]?
**A.** Its Bleeding time is 2.2 min.

**Q.** And the Bleeding time [15]?
**A.** Its Bleeding time is 2.3 min.

**Q.** What about the TTO [16] of the same compound?
**A.** Its TTO is 51 min.

**Q.** And the TTO [17]?
**A.** Its TTO is 62 min.

**Q.** And the TTO [18]?
**A.** The TTO was 52 min.

**Q.** And the TTO [19]?
**A.** Its TTO is 85 min.

**Q.** What about the TTO [20] of the same compound?
**A.** The TTO was 96 min.

**Q.** What about the TTO [21] of the same compound?
**A.** Its TTO is 128 min.

**Q.** And the TTO [22]?
**A.** The TTO was 147 min.

**Q.** What about the TTO [23] of the same compound?
**A.** Its TTO is 171 min.

**Q.** What about the half-life [24] of the same compound?
**A.** The half-life was 36 min.

**Q.** And the half-life [25]?
**A.** The half-life was 66 min.

**Q.** What about the half-life [26] of the same compound?
**A.** Its half-life is 48 min.

**Q.** What about the clearance [27] of the same compound?
**A.** The clearance was 6.1 mL/min/kg.

**Q.** And the clearance [28]?
**A.** Its clearance is 32 mL/min/kg.

**Q.** What about the clearance [29] of the same compound?
**A.** Its clearance is 6.1 mL/min/kg.

**Q.** What about the Bleeding time [30] of the same compound?
**A.** The Bleeding time was 2.9 min.

**Q.** And the CLT50 [1]?
**A.** Its CLT50 is 0.056 µM.

**Q.** What about the TTO [31] of the same compound?
**A.** The TTO was 61 min.

**Q.** And the IC50 [2]?
**A.** Its IC50 is > 50 µM.

**Q.** What about the IC50 [4] of the same compound?
**A.** The IC50 was 2 nM.
